Measurements taken from the M2OR odorant receptor database.

Target: T1, OR2M3 (Homo sapiens) (UniProt Q8NG83)
T1 sequence (whole entry): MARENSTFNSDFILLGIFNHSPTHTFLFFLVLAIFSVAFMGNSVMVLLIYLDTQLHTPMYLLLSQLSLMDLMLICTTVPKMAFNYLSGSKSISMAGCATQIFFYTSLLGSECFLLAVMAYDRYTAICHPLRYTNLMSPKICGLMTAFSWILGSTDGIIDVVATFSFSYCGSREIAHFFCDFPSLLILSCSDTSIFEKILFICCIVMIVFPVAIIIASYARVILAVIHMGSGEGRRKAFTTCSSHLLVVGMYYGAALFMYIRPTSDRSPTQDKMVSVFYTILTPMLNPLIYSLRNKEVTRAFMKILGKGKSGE
Conditions: stereoisomer not certain
In short: (§1)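 Whether a receptor–molecule pair is responsive (active) rests on the original authors' judgment that its measured signal was statistically different from baseline. Pairs without that judgment are non-responsive (inactive). Sources used varied assay methods, commonly transient luciferase assays in mammalian cell lines.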
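Also: active if original authors judged signal statistically different from baseline.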

| SMILES | odorant receptor agonist call |
| --- | --- |
| O=C(O)Cc1ccccc1 | inactive |
| COc1ccc(C=O)cc1 | inactive |
| C=CCOC(=O)Cc1ccccc1 | inactive |
| C=CCSSCC=C | inactive |
| C=CCc1ccc(OC)cc1 | inactive |
| Cc1c([N+](=O)[O-])c(C)c([N+](=O)[O-])c(C(C)(C)C)c1[N+](=O)[O-] | inactive |
| CSSC | inactive |
| CCOC(=O)Cc1ccccc1 | inactive |
| Cc1ccccc1O | inactive |
| Cc1ccc(O)c(C)c1 | inactive |
| SCc1ccco1 | inactive |

Target: T2, OR2M4 (Homo sapiens) (UniProt Q96R27)
T2 sequence (whole entry): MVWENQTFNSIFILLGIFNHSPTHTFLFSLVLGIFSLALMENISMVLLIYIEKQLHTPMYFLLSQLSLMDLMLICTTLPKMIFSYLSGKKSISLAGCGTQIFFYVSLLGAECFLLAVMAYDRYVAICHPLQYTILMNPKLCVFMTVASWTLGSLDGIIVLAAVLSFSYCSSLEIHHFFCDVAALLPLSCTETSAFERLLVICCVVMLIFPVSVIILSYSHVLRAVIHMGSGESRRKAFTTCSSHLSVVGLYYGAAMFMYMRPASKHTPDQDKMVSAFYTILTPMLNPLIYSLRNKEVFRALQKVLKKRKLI
Conditions: stereoisomer not certain
In short: as §1

| SMILES | odorant receptor agonist call |
| --- | --- |
| C=CCOC(=O)Cc1ccccc1 | inactive |
| O=CC=Cc1ccccc1 | active |
| O=Cc1ccccc1 | inactive |

Target: T3, OR2M7 (Homo sapiens) (UniProt Q8NG81)
T3 sequence (whole entry): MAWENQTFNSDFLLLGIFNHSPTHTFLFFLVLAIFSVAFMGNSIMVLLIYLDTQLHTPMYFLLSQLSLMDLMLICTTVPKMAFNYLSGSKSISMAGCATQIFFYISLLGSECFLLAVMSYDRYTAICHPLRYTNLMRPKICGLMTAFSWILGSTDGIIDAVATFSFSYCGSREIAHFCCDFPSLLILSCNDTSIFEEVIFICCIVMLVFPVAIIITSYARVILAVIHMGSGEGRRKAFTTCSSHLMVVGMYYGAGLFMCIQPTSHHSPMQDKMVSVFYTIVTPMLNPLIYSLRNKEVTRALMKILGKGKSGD
Conditions: stereoisomer not certain
In short: as §1

| SMILES | odorant receptor agonist call |
| --- | --- |
| C=CCOC(=O)Cc1ccccc1 | inactive |
| Cc1c([N+](=O)[O-])c(C)c([N+](=O)[O-])c(C(C)(C)C)c1[N+](=O)[O-] | inactive |
| O=c1cc(O)c2ccccc2o1 | inactive |
| C=CCc1ccccc1 | inactive |
| CCC1CCC(=O)O1 (centres undefined) | inactive |
